ChEMBL document CHEMBL4261639, “Cell-Active Small Molecule Inhibitors of the DNA-Damage Repair Enzyme Poly(ADP-ribose) Glycohydrolase (PARG): Discovery and Optimization of Orally Bioavailable Quinazolinedione Sulfonamides” (J Med Chem, 2018)
Converted amounts (≈) assume the structure as drawn.

Legend:
[1] = biological target: T1, Poly(ADP-ribose) glycohydrolase (Homo sapiens, UniProt Q86W56); test: Inhibition of human full length PARG using Bt-NAD ribosylated PARP1 substrate after 10 mins by TR-FRET assay
T1 sequence (Q86W56 whole entry): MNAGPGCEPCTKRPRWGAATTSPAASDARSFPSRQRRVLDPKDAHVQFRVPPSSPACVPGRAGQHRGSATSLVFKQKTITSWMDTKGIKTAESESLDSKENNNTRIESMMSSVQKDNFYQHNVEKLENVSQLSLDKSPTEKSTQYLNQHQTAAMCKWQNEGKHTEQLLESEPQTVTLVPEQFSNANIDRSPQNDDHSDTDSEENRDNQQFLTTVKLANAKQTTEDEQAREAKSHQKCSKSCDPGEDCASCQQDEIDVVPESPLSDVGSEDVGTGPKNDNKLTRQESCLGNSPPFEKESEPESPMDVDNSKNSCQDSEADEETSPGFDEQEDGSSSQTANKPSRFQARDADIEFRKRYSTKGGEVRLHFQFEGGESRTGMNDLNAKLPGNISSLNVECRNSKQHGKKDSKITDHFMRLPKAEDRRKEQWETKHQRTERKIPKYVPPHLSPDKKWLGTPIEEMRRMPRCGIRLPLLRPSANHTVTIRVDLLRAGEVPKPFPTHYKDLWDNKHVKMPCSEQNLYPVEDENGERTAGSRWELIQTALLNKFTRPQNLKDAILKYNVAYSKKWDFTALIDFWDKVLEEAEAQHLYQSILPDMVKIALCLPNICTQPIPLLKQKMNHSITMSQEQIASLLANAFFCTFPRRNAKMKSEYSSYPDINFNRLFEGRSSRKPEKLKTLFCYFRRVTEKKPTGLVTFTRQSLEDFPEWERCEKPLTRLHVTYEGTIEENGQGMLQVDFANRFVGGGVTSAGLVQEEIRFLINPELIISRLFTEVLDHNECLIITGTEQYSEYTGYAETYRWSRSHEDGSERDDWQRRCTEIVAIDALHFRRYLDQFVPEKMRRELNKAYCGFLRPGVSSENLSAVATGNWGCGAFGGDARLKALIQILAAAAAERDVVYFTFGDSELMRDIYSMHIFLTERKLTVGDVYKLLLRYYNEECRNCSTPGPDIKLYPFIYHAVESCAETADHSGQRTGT

[2] = biological target: T1, Poly(ADP-ribose) glycohydrolase; test: Inhibition of PARG in human HeLa cells assessed as induction of MMS-induced PAR chains preincubated for 1 hr followed by MMS addition and measured after 1 hr by Alexofluor 488-conjugated secondary antibody and Hoechst 33342 staining based assay; assay type: cell-based
Outline: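 Acute (1 h) cell-based proof-of-mechanism assay measuring persistence of PAR chains, i.e. blockade of PARG-mediated PAR degradation, across a dose range. EC50 values are means of at least 4 independent measurements, with standard deviations.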

[3] = biological target: T2, ADP-ribosylhydrolase ARH3 (Homo sapiens, UniProt Q9NX46); test: Inhibition of human full length C-terminus His-tagged ARH3 expressed in Escherichia coli using Bt-NAD ribosylated PARP1 substrate after 30 mins by TR-FRET assay
T2 sequence (Q9NX46 whole entry): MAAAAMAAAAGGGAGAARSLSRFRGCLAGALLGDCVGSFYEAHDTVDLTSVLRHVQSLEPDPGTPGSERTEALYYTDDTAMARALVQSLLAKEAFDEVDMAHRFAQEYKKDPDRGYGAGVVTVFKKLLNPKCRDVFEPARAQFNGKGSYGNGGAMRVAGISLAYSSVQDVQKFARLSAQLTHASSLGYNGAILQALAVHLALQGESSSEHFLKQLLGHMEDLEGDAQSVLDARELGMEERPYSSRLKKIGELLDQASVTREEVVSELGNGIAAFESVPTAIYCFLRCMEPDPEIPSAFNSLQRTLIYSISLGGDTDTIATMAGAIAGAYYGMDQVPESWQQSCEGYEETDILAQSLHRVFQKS

[4] = biological target: Poly [ADP-ribose] polymerase 1 (Homo sapiens, UniProt P09874); test: Inhibition of human PARP1 expressed in Escherichia coli using activated DNA as substrate after 60 mins by peroxy glow reagent A/B based assay
Sequence of Poly [ADP-ribose] polymerase 1 (P09874 whole entry): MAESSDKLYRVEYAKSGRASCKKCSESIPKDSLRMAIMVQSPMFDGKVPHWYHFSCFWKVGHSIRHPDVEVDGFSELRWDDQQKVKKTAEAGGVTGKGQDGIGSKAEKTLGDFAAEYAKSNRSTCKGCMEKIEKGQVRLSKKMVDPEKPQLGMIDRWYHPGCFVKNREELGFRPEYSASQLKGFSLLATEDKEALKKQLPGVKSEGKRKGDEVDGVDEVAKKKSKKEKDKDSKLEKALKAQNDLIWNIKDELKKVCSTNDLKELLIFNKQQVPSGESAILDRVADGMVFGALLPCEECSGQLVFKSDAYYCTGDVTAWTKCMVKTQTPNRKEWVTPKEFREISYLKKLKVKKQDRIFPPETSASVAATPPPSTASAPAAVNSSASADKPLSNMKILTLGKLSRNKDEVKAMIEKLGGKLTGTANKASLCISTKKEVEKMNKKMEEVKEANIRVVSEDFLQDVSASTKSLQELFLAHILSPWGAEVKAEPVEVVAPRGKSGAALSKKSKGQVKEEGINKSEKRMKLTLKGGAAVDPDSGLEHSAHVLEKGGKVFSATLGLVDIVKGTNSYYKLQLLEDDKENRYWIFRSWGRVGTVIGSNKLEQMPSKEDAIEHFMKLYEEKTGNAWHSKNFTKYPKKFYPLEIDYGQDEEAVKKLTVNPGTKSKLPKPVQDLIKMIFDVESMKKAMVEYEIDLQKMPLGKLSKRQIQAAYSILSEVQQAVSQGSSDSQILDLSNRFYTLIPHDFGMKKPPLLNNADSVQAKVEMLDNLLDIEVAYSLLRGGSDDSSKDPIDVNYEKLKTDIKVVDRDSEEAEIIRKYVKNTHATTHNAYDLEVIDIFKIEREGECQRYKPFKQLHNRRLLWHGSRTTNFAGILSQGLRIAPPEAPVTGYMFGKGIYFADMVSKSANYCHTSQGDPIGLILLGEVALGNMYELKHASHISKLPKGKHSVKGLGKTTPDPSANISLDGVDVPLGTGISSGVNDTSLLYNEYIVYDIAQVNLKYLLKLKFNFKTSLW

[5] = Clearance in human liver microsomes
[6] = Clearance in mouse liver microsomes
[7] = test system: PARG (human, full length); test: Selectivity ratio of cytotoxicity for human HeLa cells to EC50 for human full length PARG; assay type: toxicity, cell-based
[8] = test system: HeLa; test: Cytotoxicity against human HeLa cells after 72 hrs by Hoechst 33342 staining based assay; assay type: cell-based
[9] = Solubility of the compound by turbidimetric method; assay type: physicochemical

Structure (SMILES) | EC50 [1] | EC50 [2] | EC50 [3] | EC50 [4] | microsomal CLint [5] | microsomal CLint [6] | solubility kinetic [9] | selectivity ratio [7] | Activity [8]
CC1(NS(=O)(=O)c2ccc3c(c2)c(=O)n(CC#N)c(=O)n3CC2CC2)CC1 | 270 nM | 1100 nM |  |  | 17 µL/min/mg | 36 µL/min/mg |  |  | 
Cn1c(=O)c2cc(S(=O)(=O)NC3(C)CC3)ccc2n(CC2CC2)c1=O | 440 nM | 620 nM | > 100000 nM | > 150000 nM |  |  |  | > 100 | 
CC(C)(C)NS(=O)(=O)c1ccc2c(c1)C(=O)c1ccccc1C2=O | 81000 nM | 30000 nM |  |  |  |  | 20 µM (≈ 6.87 µg/mL) |  | 16 µM

Molecules with a lower EC50 [1], results first:

EC50 [1] | EC50 [2] | EC50 [3] | EC50 [4] | microsomal CLint [5] | microsomal CLint [6] | solubility kinetic [9] | Structure (SMILES) | selectivity ratio [7] | Activity [8]
64 nM | 270 nM |  |  | 15 µL/min/mg | 35 µL/min/mg |  | Cc1cc(Cn2c(=O)n(Cc3nnc(C)s3)c(=O)c3cc(S(=O)(=O)NC4(C)CC4)ccc32)n(C)n1 |  | 
26 nM | 37 nM |  |  | 79 µL/min/mg |  |  | Cc1cc(Cn2c(=O)n(Cc3cnc(C)s3)c(=O)c3cc(S(=O)(=O)NC4(C)CC4)ccc32)n(C)n1 | > 100 | 
23 nM | 88 nM | > 100000 nM | > 150000 nM | 34 µL/min/mg |  |  | Cc1cc(Cn2c(=O)n(Cc3cnn(C)c3)c(=O)c3cc(S(=O)(=O)NC4(C)CC4)ccc32)n(C)n1 | > 100 | 
19 nM | 28 nM | > 100000 nM | > 150000 nM | 160 µL/min/mg |  |  | Cc1ncc(Cn2c(=O)c3cc(S(=O)(=O)NC4(C)CC4)ccc3n(CC3CC3)c2=O)s1 |  | 
